Measurements as given in ChEMBL document CHEMBL4190287, “Identification of Antiangiogenic Potential and Cellular Mechanisms of Napyradiomycin A1 Isolated from the Marine-Derived Streptomyces sp. YP127” (J Nat Prod, 2017).
Calls of active or inactive are those of the source. The rule behind the calls is not given here.

Key:
HUVEC [1] = test: Antiangiogenic activity in HUVEC assessed as inhibition of VEGF-induced tube formation after 24 hrs by calcein-AM dye based fluorescence assay; assay type: functional, cell-based; conditions: Homo sapiens
Summary of the method: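 HUVECs (passage 6–8) seeded at 6 × 10^4 cells on growth-factor-reduced Matrigel, incubated 24 h with compound at various concentrations plus 10 ng/mL recombinant human VEGF; stained 2 μg/mL Calcein AM 20 min, 37 °C, imaged. Tubes with three branch points counted; three independent experiments, mean tube numbers; IC50 from concentration–response.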

HUVEC [2] = test: Antiproliferative activity against HUVEC after 72 hrs by Celltiter-Glo luminescent cell viability assay; assay type: functional; conditions: Homo sapiens
Summary of the method: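 HUVECs seeded 2.5 × 10^3 per well, treated with compound at different concentrations; confluency imaged every 6 h over 72 h. At 72 h viable cells measured by CellTiter-Glo luminescence; GI50 calculated.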

HUVEC [3] = test: Cytotoxicity against HUVEC assessed as cell death at 20 uM after 24 hrs by YOYO-1 Iodide staining based fluorescence assay; conditions: human
HUVEC [4] = test: Antiproliferative activity against HUVEC assessed as inhibition of Ki67 expression at 20 uM after 24 hrs by immunofluorescent microscopic analysis; assay type: functional, cell-based; conditions: Homo sapiens
Summary of the method: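 HUVECs seeded 4 × 10^4 per well on gelatin, treated 24 h; fixed 4% paraformaldehyde 10 min, permeabilized 0.1% Triton X-100 10 min, blocked 10% normal horse serum 1 h RT, anti-Ki-67 1 h, Cy3 secondary, DAPI nuclear stain; fluorescence microscopy.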

HUVEC [5] = test: Antimigratory activity against VEGF-stimulated HUVEC at 20 uM after 24 hrs by scratch wound-healing assay; assay type: functional, cell-based; conditions: Homo sapiens
Summary of the method: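 HUVECs plated at 1 × 10^5 cells/well, grown overnight, wounded with pin device, washed twice with PBS; medium with 10 ng/mL VEGF plus compound or DMSO added. Live-cell images every 3 h for 24 h; wound confluence (cell density in wound area, %) computed by imaging algorithm.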

HUVEC [6] = test: Antiinvasive activity in HUVEC assessed as inhibition of VEGF-induced cell invasion at 20 uM measured every 3 hrs for 24 hrs relative to control; assay type: functional, Homo sapiens; parameters: scale not given: the % may be the effect or the level left
Summary of the method: (§1)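 Wound made in HUVEC monolayer (1 × 10^5 cells/well, grown overnight) with pin wounding device, washed with PBS; growth-factor-reduced basement membrane matrix overlaid on wound, compound-containing medium added. Tip cells at invasive front counted after 24 and 48 h of treatment versus control, live-cell imaging.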

HUVEC [7] = test: Antiinvasive activity in HUVEC assessed as inhibition of VEGF-induced cell invasion at 20 uM measured every 3 hrs for 48 hrs relative to control; assay type: functional, Homo sapiens; parameters: scale not given: the % may be the effect or the level left; summary of the method: as §1
HUVEC [8] = test: Downregulation of PECAM1 mRNA level in HUVEC at 20 uM after 24 hrs by qRT-PCR method relative to control; assay type: functional, Homo sapiens
HUVEC [9] = test: Downregulation of PECAM1 mRNA level in HUVEC at 20 uM after 48 hrs by qRT-PCR method relative to control; assay type: functional, Homo sapiens
HUVEC [10] = test: Downregulation of VE-cadherin mRNA level in HUVEC at 20 uM after 24 hrs by qRT-PCR method relative to control; assay type: functional, Homo sapiens
Summary of the method: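 Total RNA from compound- or DMSO-treated HUVECs (24 h) extracted, cDNA made, VE-cadherin mRNA quantified by real-time PCR relative to control.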

HUVEC [11] = test: Downregulation of VE-cadherin mRNA level in HUVEC at 20 uM after 48 hrs by qRT-PCR method relative to control; assay type: functional, Homo sapiens
HUVEC [12] = test: Downregulation of VE-cadherin expression in HUVEC at 20 uM by Western blot method; assay type: functional, cell-based; conditions: Homo sapiens, TDE = time-dependent effect
Summary of the method: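 HUVEC lysates in RIPA buffer with protease inhibitors, separated on 4–12% SDS gradient gel, transferred to PVDF, probed with anti-VE-cadherin and anti-GAPDH, HRP secondary, ECL detection.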

HUVEC [13] = test: Downregulation of PECAM1 expression in HUVEC at 20 uM after 24 to 48 hrs by Western blot method; assay type: functional, cell-based; conditions: Homo sapiens
HUVEC [14] = test: Induction of cellular permeability in HUVEC at 20 uM by Transwell assay; assay type: functional, cell-based; conditions: Homo sapiens, TDE = time-dependent effect
Summary of the method: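 HUVECs (5 × 10^5 cells/well) grown 48 h on gelatin-coated Transwell inserts, then exposed to compound a further 48 h; 1 mg/mL FITC-dextran added to upper chamber and fluorescence transferred to lower chamber read on plate reader.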

[15] = Antiproliferative activity against human BJ6 cells at 0.2 to 20 uM after 72 hrs by IncuCyte live imaging

With `CC(C)=CCC/C(C)=C/C[C@@]12OC(C)(C)[C@H](Cl)C[C@]1(Cl)C(=O)c1c(O)cc(O)cc1C2=O` as the molecule, how does the IC50 (HUVEC [1]) read?
Its IC50 is 10 µM.

And the GI50 (HUVEC [2])?
The GI50 was 27.6 µM.

What about the Activity (HUVEC [3]) of the same molecule?
Its Activity is “Non-Toxic”.

And the inhibition (HUVEC [4])?
Its inhibition is “Active”.

And the Activity (HUVEC [5])?
Its Activity is “Active”.

And the Activity (HUVEC [6])?
Its Activity is 43%.

And the Activity (HUVEC [7])?
The Activity was 52%.

And the Activity (HUVEC [8])?
The Activity was 53%.

And the Activity (HUVEC [9])?
Its Activity is 70%.

What about the Activity (HUVEC [10]) of the same molecule?
Its Activity is 76%.

What about the Activity (HUVEC [11]) of the same molecule?
The Activity was 94%.

What about the Activity (HUVEC [12]) of the same molecule?
The Activity was “Tde”.

And the Activity (HUVEC [13])?
The Activity was “inactive”.

What about the Activity (HUVEC [14]) of the same molecule?
Its Activity is “Tde”.

And the Activity [15]?
The Activity was “Non-Toxic”.
